According to ChEMBL document CHEMBL1136991, “Novel potent BRAF inhibitors: toward 1 nM compounds through optimization of the central phenyl ring” (J Med Chem, 2009):

Assays:
[1] = target: Homeodomain-interacting protein kinase 2 (Homo sapiens) (UniProt Q9H2X6); assay: Inhibition of HIPK2 at 1 uM relative to control
[2] = target: Serine/threonine-protein kinase PLK1 (Homo sapiens) (UniProt P53350); assay: Inhibition of okadaic acid activated PLK1 at 1 uM relative to control
[3] = target: Tyrosine-protein kinase Lck (Homo sapiens) (UniProt P06239); assay: Inhibition of Lck at 1 uM relative to control
Tyrosine-protein kinase Lck (Homo sapiens), sequence (P06239 2-509 limits assumed): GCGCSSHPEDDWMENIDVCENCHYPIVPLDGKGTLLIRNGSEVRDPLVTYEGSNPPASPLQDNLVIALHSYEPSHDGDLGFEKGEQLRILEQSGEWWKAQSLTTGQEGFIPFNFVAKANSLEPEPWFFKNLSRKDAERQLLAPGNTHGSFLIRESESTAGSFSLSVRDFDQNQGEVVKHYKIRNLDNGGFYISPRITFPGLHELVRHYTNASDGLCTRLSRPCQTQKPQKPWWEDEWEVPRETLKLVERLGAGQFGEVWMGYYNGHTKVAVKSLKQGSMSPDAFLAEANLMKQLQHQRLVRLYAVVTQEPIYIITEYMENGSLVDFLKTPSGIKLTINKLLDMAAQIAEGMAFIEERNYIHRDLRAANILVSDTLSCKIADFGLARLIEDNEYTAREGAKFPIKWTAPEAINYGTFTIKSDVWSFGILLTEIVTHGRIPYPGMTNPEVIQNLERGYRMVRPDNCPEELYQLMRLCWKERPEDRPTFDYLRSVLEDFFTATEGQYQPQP

[4] = target: Dual specificity mitogen-activated protein kinase kinase 1 (Homo sapiens) (UniProt Q02750); assay: Inhibition of MKK1 at 1 uM relative to control
Dual specificity mitogen-activated protein kinase kinase 1 (Homo sapiens), sequence (Q02750 whole entry): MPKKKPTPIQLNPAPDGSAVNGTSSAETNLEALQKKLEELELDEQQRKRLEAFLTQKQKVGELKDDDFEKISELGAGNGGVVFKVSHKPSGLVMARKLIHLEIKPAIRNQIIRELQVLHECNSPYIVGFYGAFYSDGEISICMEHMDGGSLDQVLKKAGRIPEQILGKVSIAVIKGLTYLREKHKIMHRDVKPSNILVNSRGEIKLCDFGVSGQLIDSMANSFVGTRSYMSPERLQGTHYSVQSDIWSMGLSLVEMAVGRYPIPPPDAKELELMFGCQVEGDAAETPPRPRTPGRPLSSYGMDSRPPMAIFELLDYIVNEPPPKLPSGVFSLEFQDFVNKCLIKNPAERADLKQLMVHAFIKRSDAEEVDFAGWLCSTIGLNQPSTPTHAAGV

[5] = target: SRSF protein kinase 1 (Homo sapiens) (UniProt Q96SB4); assay: Inhibition of SRPK1 at 1 uM relative to control
SRSF protein kinase 1 (Homo sapiens), sequence (Q96SB4 whole entry): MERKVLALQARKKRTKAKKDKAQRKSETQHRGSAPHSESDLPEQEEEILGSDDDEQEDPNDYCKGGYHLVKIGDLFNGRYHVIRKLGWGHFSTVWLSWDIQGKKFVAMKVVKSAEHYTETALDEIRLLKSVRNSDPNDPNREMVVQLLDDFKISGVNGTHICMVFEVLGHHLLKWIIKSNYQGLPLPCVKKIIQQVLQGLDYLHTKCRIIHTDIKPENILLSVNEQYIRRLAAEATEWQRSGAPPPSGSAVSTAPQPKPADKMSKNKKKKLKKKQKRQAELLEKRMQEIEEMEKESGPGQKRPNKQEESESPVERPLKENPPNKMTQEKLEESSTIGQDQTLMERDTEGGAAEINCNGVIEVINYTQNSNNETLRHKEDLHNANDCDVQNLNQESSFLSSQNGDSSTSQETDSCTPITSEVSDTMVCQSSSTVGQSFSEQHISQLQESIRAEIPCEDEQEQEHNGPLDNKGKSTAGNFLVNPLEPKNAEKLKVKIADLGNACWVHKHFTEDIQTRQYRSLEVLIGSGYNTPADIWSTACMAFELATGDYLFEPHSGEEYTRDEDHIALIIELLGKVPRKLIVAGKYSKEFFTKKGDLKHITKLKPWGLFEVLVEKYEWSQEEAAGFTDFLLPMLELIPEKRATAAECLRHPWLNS

[6] = target: Serine/threonine-protein kinase B-raf (Homo sapiens, UniProt P15056, V600E); assay: Inhibition of BRAF V600E mutant
Serine/threonine-protein kinase B-raf, sequence (P15056 2-766 V600E limits assumed): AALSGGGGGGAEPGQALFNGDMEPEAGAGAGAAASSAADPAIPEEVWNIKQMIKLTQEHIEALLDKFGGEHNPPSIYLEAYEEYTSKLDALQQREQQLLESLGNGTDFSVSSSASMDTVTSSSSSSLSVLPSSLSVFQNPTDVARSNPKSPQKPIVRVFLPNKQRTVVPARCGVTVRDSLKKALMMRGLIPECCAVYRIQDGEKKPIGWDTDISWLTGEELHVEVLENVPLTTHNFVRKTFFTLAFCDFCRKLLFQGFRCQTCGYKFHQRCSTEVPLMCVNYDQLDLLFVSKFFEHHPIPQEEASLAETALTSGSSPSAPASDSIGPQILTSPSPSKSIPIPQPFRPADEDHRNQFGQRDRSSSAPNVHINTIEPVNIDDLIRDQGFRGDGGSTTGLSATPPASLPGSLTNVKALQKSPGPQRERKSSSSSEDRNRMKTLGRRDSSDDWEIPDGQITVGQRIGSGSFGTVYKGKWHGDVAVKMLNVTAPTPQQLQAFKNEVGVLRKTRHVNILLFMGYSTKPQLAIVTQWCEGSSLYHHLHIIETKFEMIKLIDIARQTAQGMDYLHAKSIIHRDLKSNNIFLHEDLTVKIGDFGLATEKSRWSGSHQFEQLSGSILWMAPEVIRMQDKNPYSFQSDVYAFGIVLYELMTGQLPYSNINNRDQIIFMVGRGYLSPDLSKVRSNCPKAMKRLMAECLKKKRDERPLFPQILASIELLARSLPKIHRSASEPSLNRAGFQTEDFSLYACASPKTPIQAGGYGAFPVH
How it was run: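 Purified, isolated V600E BRAF enzyme assayed in vitro; potency reported as IC50.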

[7] = target: Ribosomal protein S6 kinase alpha-1 (Homo sapiens) (UniProt Q15418); assay: Inhibition of RSK1 at 1 uM relative to control
[8] = target: Mitogen-activated protein kinase 3 (Homo sapiens) (UniProt P27361); assay: Inhibition of ERK1 at 1 uM relative to control
Mitogen-activated protein kinase 3 (Homo sapiens), sequence (P27361 whole entry): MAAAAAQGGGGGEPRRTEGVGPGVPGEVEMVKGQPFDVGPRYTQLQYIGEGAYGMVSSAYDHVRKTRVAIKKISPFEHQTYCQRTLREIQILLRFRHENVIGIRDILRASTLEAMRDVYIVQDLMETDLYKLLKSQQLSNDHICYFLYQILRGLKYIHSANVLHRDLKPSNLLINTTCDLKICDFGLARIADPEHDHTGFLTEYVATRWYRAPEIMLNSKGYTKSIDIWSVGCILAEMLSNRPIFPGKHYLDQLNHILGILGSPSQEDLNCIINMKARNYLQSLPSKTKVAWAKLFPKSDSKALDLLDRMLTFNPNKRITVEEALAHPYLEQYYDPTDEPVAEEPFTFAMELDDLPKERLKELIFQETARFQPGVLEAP

[9] = Inhibition of CK1 at 1 uM relative to control
[10] = target: T1, Serine/threonine-protein kinase 3 (Homo sapiens) (UniProt Q13188); assay: Inhibition of MST2 at 1 uM relative to control
T1 sequence (whole entry): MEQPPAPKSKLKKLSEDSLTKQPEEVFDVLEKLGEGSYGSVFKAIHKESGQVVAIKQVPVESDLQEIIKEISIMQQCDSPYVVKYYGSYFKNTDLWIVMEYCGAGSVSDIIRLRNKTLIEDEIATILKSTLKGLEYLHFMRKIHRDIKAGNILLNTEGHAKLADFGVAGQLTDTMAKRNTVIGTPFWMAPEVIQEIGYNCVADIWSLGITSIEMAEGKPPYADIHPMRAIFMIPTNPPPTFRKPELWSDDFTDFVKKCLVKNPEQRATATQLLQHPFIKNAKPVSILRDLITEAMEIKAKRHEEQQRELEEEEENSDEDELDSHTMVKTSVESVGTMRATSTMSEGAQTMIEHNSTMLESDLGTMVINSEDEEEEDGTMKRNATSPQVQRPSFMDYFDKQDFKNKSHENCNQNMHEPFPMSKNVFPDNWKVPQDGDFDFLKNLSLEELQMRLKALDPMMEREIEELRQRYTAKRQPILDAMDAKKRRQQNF

[11] = target: Proto-oncogene tyrosine-protein kinase Src (Homo sapiens) (UniProt P12931); assay: Inhibition of Src at 1 uM relative to control
Proto-oncogene tyrosine-protein kinase Src (Homo sapiens), sequence (P12931 2-536 limits assumed): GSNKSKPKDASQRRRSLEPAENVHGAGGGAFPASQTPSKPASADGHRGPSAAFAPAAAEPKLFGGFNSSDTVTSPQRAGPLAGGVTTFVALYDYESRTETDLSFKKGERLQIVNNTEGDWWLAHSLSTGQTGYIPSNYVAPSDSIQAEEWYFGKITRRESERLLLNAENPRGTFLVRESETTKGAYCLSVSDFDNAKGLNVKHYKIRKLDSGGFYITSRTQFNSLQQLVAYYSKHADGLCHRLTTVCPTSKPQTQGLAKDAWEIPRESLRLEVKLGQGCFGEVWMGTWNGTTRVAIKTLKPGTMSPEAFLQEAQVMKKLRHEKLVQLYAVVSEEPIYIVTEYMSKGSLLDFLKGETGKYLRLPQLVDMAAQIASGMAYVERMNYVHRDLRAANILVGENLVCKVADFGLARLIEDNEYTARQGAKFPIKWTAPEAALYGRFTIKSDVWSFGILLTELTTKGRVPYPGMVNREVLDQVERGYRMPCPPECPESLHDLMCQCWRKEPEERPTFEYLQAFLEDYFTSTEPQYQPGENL

[12] = target: Serine/threonine-protein kinase Chk2 (Homo sapiens) (UniProt O96017); assay: Inhibition of CHK2 at 1 uM relative to control
Serine/threonine-protein kinase Chk2 (Homo sapiens), sequence (O96017 whole entry): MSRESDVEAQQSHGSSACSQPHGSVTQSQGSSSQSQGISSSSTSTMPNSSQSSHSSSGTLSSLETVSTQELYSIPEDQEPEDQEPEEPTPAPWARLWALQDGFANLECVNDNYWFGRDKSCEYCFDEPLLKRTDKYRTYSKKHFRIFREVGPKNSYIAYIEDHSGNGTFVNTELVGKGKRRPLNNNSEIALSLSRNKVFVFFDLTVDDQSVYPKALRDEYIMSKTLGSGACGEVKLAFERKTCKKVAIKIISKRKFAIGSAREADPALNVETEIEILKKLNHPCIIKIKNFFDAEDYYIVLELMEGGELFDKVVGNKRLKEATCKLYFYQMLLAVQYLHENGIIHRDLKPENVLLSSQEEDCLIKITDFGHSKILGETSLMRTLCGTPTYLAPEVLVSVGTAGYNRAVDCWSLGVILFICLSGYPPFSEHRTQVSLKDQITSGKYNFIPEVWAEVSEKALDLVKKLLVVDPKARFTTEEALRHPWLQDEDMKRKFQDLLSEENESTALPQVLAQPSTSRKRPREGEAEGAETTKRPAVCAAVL

[13] = target: T2, Serine/threonine-protein kinase Nek2 (Homo sapiens) (UniProt P51955); assay: Inhibition of NEK2a at 1 uM relative to control
T2 sequence (whole entry): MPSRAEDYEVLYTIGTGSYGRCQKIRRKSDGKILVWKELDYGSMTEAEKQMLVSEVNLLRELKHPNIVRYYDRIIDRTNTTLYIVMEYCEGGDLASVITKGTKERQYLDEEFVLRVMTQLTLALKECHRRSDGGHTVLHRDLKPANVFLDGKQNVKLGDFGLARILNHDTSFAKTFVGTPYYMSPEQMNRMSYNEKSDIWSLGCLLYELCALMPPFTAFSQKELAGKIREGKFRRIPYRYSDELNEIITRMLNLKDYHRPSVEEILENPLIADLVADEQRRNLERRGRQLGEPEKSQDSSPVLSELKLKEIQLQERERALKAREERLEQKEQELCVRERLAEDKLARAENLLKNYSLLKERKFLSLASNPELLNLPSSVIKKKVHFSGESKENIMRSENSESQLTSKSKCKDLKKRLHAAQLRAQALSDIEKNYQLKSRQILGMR

[14] = target: T3, Mitogen-activated protein kinase 12 (Homo sapiens) (UniProt P53778); assay: Inhibition of p38-gamma at 1 uM relative to control
T3 sequence (whole entry): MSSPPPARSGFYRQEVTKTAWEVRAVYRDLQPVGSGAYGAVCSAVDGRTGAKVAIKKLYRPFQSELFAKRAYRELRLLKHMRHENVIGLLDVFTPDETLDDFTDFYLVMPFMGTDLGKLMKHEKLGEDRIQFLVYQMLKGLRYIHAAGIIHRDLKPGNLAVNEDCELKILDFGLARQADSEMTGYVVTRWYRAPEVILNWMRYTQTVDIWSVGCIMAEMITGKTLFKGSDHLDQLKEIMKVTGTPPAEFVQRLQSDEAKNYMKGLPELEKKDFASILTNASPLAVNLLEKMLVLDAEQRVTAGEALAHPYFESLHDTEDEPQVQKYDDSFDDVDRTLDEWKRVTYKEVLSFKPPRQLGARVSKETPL

[15] = target: T4, Eukaryotic elongation factor 2 kinase (Homo sapiens) (UniProt O00418); assay: Inhibition of EFK2 at 1 uM relative to control
T4 sequence (whole entry): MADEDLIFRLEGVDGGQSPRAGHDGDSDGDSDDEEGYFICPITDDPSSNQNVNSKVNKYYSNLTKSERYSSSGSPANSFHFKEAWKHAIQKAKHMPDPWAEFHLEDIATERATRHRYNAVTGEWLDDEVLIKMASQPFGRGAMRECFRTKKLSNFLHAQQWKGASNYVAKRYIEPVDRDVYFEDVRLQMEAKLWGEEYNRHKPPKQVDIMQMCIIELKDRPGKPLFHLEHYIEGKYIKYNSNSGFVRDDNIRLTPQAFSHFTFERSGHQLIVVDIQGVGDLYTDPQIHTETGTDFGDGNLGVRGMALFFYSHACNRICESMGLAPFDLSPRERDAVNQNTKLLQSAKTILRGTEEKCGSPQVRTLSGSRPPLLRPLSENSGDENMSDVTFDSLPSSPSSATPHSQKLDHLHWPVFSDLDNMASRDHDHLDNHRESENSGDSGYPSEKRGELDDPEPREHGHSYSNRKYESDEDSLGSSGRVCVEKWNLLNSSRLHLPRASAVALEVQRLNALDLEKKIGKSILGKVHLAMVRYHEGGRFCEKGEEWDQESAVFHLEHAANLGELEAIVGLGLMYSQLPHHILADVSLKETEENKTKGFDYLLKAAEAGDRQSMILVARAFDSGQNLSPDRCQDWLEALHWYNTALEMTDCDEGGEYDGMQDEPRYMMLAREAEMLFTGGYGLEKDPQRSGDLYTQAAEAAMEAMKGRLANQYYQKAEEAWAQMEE

[16] = target: Mitogen-activated protein kinase 14 (Homo sapiens) (UniProt Q16539); assay: Inhibition of p38alpha at 1 uM relative to control
Mitogen-activated protein kinase 14 (Homo sapiens), sequence (Q16539 whole entry): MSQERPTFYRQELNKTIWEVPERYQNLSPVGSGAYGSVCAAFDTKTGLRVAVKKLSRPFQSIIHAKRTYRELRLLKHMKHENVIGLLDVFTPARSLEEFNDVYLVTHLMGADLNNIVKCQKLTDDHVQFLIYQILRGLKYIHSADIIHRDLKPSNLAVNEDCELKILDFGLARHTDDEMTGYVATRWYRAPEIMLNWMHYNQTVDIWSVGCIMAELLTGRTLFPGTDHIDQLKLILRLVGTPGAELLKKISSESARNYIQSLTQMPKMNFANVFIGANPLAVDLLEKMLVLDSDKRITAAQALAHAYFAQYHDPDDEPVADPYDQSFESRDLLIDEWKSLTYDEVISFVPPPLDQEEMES

[17] = target: Tyrosine-protein kinase CSK (Homo sapiens) (UniProt P41240); assay: Inhibition of CSK at 1 uM relative to control

Serine/threonine-protein kinase PLK1 (Homo sapiens), sequence (P53350 whole entry): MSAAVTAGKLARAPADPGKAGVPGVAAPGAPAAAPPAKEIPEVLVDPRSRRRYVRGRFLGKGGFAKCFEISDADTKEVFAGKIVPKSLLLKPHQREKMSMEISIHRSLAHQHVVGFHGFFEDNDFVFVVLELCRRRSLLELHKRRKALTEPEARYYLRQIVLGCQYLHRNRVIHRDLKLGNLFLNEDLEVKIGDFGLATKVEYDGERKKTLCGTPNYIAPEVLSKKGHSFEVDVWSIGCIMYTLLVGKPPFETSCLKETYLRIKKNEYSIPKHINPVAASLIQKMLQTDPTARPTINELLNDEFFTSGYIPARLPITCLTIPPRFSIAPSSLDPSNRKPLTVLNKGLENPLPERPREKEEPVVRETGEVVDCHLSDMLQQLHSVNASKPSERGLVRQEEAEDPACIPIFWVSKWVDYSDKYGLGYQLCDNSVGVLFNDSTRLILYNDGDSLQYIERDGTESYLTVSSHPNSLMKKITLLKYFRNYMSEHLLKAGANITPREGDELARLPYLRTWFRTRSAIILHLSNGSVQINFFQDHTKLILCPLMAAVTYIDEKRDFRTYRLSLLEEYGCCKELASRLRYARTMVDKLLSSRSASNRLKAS

Which residual activity [1] does the source give for O=C(Nc1cc(C(F)(F)F)ccc1F)Nc1ccc(Oc2ccnc3[nH]c(=O)[nH]c23)c2ccccc12 here?
Its residual activity is 100%.

What about the residual activity [2] of the same compound?
The residual activity was 100%.

And the residual activity [3]?
The residual activity was under 25%.

And the residual activity [4]?
The residual activity was 100%.

What about the residual activity [5] of the same compound?
Its residual activity is 75%.

What about the IC50 [6] of the same compound?
Its IC50 is 37 nM.

And the residual activity [7]?
Its residual activity is 75%.

What about the residual activity [8] of the same compound?
Its residual activity is 100%.

And the residual activity [9]?
The residual activity was 100%.

What about the residual activity [10] of the same compound?
Its residual activity is 100%.

What about the residual activity [11] of the same compound?
The residual activity was under 25%.

What about the residual activity [12] of the same compound?
Its residual activity is 100%.

What about the residual activity [13] of the same compound?
The residual activity was 100%.

And the residual activity [14]?
The residual activity was 50%.

And the residual activity [15]?
The residual activity was 75%.

And the residual activity [16]?
Its residual activity is 100%.

And the residual activity [17]?
Its residual activity is under 25%.

Which results are given for CSc1cc(Oc2ccnc3[nH]c(=O)[nH]c23)ccc1NC(=O)Nc1cccc(C(F)(F)F)c1?
residual activity [1]: 75%; residual activity [2]: 100%; residual activity [3]: < 25%; residual activity [4]: 100%; residual activity [5]: 75%; IC50 [6]: 1 nM; residual activity [7]: 100%; residual activity [8]: 100%; residual activity [9]: 75%; residual activity [10]: 75%; residual activity [11]: < 25%; residual activity [12]: 100%; residual activity [13]: 100%; residual activity [14]: 50%; residual activity [15]: 100%; residual activity [16]: < 25%; residual activity [17]: < 25%

For CC(C)(C)c1cccc(NC(=O)Nc2ccc(Oc3ccnc4[nH]c(=O)[nH]c34)c3ccccc23)c1, which residual activity [1] is on record?
The residual activity was 75%.

And the residual activity [2]?
The residual activity was 75%.

What about the residual activity [3] of the same compound?
Its residual activity is under 25%.

And the residual activity [4]?
The residual activity was 75%.

And the residual activity [5]?
The residual activity was 75%.

And the IC50 [6]?
Its IC50 is 79 nM.

And the residual activity [7]?
Its residual activity is 75%.

What about the residual activity [8] of the same compound?
The residual activity was 100%.

What about the residual activity [9] of the same compound?
Its residual activity is 75%.

What about the residual activity [10] of the same compound?
Its residual activity is 75%.

What about the residual activity [11] of the same compound?
The residual activity was under 25%.

And the residual activity [12]?
The residual activity was 75%.

And the residual activity [13]?
Its residual activity is 75%.

What about the residual activity [14] of the same compound?
Its residual activity is under 25%.

What about the residual activity [15] of the same compound?
Its residual activity is 100%.

What about the residual activity [16] of the same compound?
The residual activity was under 25%.

What about the residual activity [17] of the same compound?
The residual activity was 50%.
